The source of these data is ChEMBL document CHEMBL4011629, “New Disubstituted Quindoline Derivatives Inhibiting Burkitt's Lymphoma Cell Proliferation by Impeding c-MYC Transcription” (J Med Chem, 2017).

The subject of test [1] is Raji. Put plainly: Induction of apoptosis in human Raji cells assessed as downregulation of CDK4 expression after 12 hrs by Western blot method. It counts as functional, cell-based. The method, boiled down: (§1)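 After compound exposure (12 h for cell-cycle and apoptosis markers), RAJI cells were lysed in 1% NP-40 buffer. Protein at 50 μg per lane was run on 3–12% SDS-PAGE and transferred to nitrocellulose. Blots were probed with primary antibodies (GAPDH as loading reference) and detected with an HRP secondary and enhanced chemiluminescence.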
(A western blot detects proteins with antibodies after separation by electrophoresis.)

Test [2] concerns Raji. Put plainly: Induction of apoptosis in human Raji cells assessed as downregulation of Cyclin D3 expression after 12 hrs by Western blot method. The test is classed as functional, cell-based. Summed up: as §1
In test [3] the test system is Raji. The test can be described thus: Induction of apoptosis in human Raji cells assessed as late apoptotic cells at 0.5 uM after 48 hrs by Annexin V-FITC/propidium iodide staining based flow cytometry (reference value: 0.1%). It counts as functional. Summed up:
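RAJI cells exposed to compound or control medium for 12 or 48 h were washed in PBS and resuspended in binding buffer. They were stained with FITC annexin V and PI for 15 min in the dark, and fluorescence was measured by flow cytometry.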

Test [4] deals with Raji. Put plainly: Induction of apoptosis in human Raji cells assessed as downregulation of Cyclin D1 expression after 12 hrs by Western blot method. It counts as functional, cell-based. The method, boiled down:
as §1

For test [5], the system named is Raji. The test can be described thus: Cell cycle arrest in human Raji cells assessed as accumulation at G0/G1 phase after 48 hrs by propidium iodide staining based flow cytometry (reference value: 38.5%). The test is classed as functional.
A short description of test [6]: Selectivity ratio of Kd for 5'-FAM labeled duplex DNA (unknown origin) to Kd for 5'-FAM labeled c-Myc Pu27 G-quadruplex DNA (unknown origin). Summed up: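 MST binding: FAM-Pu27 or FAM-duplex oligo at 10 μM in 10 mM Tris-HCl pH 7.4 with 150 mM KCl, annealed 95 °C 5 min, slow-cooled, held 4 °C overnight. Ligand titrated as a 12-point series, 0–20 μM for G4 or up to 200 μM for duplex. KD fitted with Hill model; three replicates.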

The species entered for test [7] is Homo sapiens. Put plainly: Stabilization of c-Myc G-quadruplex DNA in human Raji cells assessed as downregulation of c-Myc protein level at 1 uM by Western blot method. The test is classed as cell-based. The following applies: TDE = time-dependent effect. Summed up: (§2)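 Western blot of RAJI cells treated either with 1 μM for 6, 12, 24 and 48 h or with graded concentrations for 6 h. Lysed in 1% NP-40, 50 μg protein/lane on 3–12% SDS-PAGE, nitrocellulose, probed for c-MYC, NM23-H2, GAPDH loading control, HRP secondary with ECL; untreated control, three replicates.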

For test [8], the species on record is Homo sapiens. Put plainly: Effect on c-Myc DNA translocated chromosome product in human Raji cells assessed as decrease in amplification of exon-2 after 12 hrs by RT-PCR method. The test is classed as cell-based. The method, boiled down:
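RAJI cells, which retain NHE III1, and CA46 cells, which lack NHE III1 and the P1/P2 promoters, were exposed to graded compound concentrations for 12 h. Total RNA (2 μg) was reverse-transcribed with oligo dT18 and M-MLV. c-MYC exons 1 and 2, NM23-H2 and β-actin were amplified by real-time PCR against untreated cells. Three repeats were done; two-tailed unpaired t-test.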

For test [9], the species on record is Homo sapiens. The test can be described thus: Stabilization of c-Myc G-quadruplex DNA in human U266B1 cells assessed as downregulation of c-Myc mRNA level up to 4 uM after 12 hrs by RT-PCR method. The test is classed as cell-based. Summed up:
(§3)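 RAJI, CCRF-CEM and U266B1 grown in RPMI 1640 with 10% fetal calf serum at 37 °C, plated at 1 × 10^6 cells/well overnight, then treated 12 h with 4, 2, 1 or 0.5 μM (DMSO control). RNA (2 μg) reverse-transcribed with oligo dT18/M-MLV; c-MYC, NM23-H2 and β-actin amplified by real-time PCR, checked on 1.5% agarose.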

Test [10] relates to Raji. The test can be described thus: Induction of apoptosis in human Raji cells assessed as downregulation of CDK6 expression after 12 hrs by Western blot method. The test is classed as functional, cell-based. Summed up:
as §1

In test [11] the test system is Raji. The test can be described thus: Cell cycle arrest in human Raji cells assessed as accumulation at S phase after 6 hrs by propidium iodide staining based flow cytometry (reference value: 32.2%). The test is classed as functional. (Flow cytometry measures light scatter and fluorescence of single cells or particles in a stream.)
For test [12], the species on record is Homo sapiens. Put plainly: Stabilization of c-Myc G-quadruplex DNA in human CCRF-CEM cells assessed as downregulation of c-Myc mRNA level at 2 uM after 12 hrs by RT-PCR method relative to control. It counts as cell-based. Summed up:
as §3

Test [13] relates to Raji. Put plainly: Cell cycle arrest in human Raji cells assessed as accumulation at S phase after 48 hrs by propidium iodide staining based flow cytometry (reference value: 32.2%). It counts as functional.
The subject of test [14] is Raji. The test can be described thus: Antiproliferative activity against human Raji cells measured every 3 days up to 15 days. The test is classed as functional, cell-based. Summed up: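 RAJI cells (1.0 × 10^5 per well, six-well plates) were exposed every 3 days to a subcytotoxic ligand concentration or 0.1% DMSO. At each point cells were counted and viability checked, then flasks were reseeded at 1.0 × 10^5 cells. This continued for 15 days.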

The subject of test [15] is Raji. Put plainly: Cell cycle arrest in human Raji cells assessed as accumulation at G2/M phase after 12 hrs by propidium iodide staining based flow cytometry (reference value: 24.4%). It counts as functional.
Test [16] can be described thus: Stabilization of 5'-FAM/3'-TAMRA labeled c-Myc Pu22 G-quadruplex DNA (unknown origin) assessed as change in melting temperature at 2 uM by FRET assay. Summed up: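 FRET melting of FAM/TAMRA-labelled FPu22T (0.2 μM) in 10 mM Tris-HCl pH 7.4 with 2 mM KCl, ligand 2 μM, in a real-time PCR machine. Excitation 470 nm, emission 530 nm, read every 1 °C from 37 to 99 °C after 30 s hold at each step; ΔTm versus probe alone.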

In a further test the test system is U-266. The test can be described thus: Antiproliferative activity against human U266B1 cells after 12 hrs by MTT assay. The test is classed as functional, cell-based. The following applies: U-266, 12 h. Summed up:
(§4)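 RAJI, CCRF-CEM and U266B1 cells were seeded at 5 × 10^3 cells per well and exposed to compound for 12 h, with a DMSO vehicle control. MTT at 0.5 mg/mL was added for 4 h at 37 °C, then lysis solution overnight at 37 °C, and A570 was read. Assays were run in triplicate. IC50 was taken from the percentage survival relative to the negative control.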
On the technique in general: Tetrazolium dyes change colour on reduction, which living cells bring about.

The test system of test [17] is Raji. The test can be described thus: Cell cycle arrest in human Raji cells assessed as accumulation at G2/M phase after 24 hrs by propidium iodide staining based flow cytometry (reference value: 24.4%). It counts as functional.
Test [18] in a line: Stabilization of c-Myc Pu27 G-quadruplex DNA (unknown origin) assessed as induction of parallel G-quadruplex formation in presence of K+ ions by CD spectroscopic analysis. Summed up:
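CD spectra: Pu27 at 5 μM in 10 mM Tris-HCl pH 7.4 without or with 100 mM KCl, annealed 95 °C 5 min, slow-cooled, kept at 4 °C overnight, with ligand. Scanned 230–400 in a 4 mm quartz cuvette, 1 nm bandwidth and step, 0.5 s/point; buffer baseline subtracted.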

A further test relates to CCRF-CEM. Put plainly: Antiproliferative activity against human CCRF-CEM cells after 12 hrs by MTT assay. The test is classed as functional, cell-based. The method, boiled down:
as §4

Test [19] is filed under the species Homo sapiens. Put plainly: Stabilization of c-Myc G-quadruplex DNA in human Raji cells assessed as downregulation of c-Myc protein level after 6 hrs by Western blot method. The test is classed as cell-based. Summed up:
as §2

The source made the active and inactive calls. The rule behind the calls is not given here. Some results are limits rather than exact numbers.

Broadly, the ΔTm is the change in melting temperature against a reference sample. Usually IC50 stands for the concentration that inhibits the measured activity by half. Regarding `CN(C)CCCNc1c2ccccc2nc2c1oc1ccc(OCC3CCN(C)CC3)cc12`, the Activity result in the test with Raji [1] was “Dose-dependent effect”; with Raji [2], “Dose-dependent effect”; in the test on Raji [3], 0.7%; with Raji [4] it was “Dose-dependent effect”; with Raji [5], 57.1%; in the test filed under Homo sapiens [7], “Tde”. Moreover, the Activity result was “Dose-dependent effect” in the test filed under Homo sapiens [8]; “Dose-dependent effect” in the test with Raji [10]; 18.1% in the test with Raji [11]; less than 20% in the test filed under Homo sapiens [12]; 21.4% in the test on Raji [13]; “Dose-dependent effect” in the test on Raji [14]. Further, the Activity with Raji [15] was 29.3%; with Raji [17], 19.3%; in test [18] it was “Dose-dependent effect”; in the test filed under Homo sapiens [19], “Dose-dependent effect”. For the same compound, the Selectivity ratio in test [6] came out at 8. Besides, the outcome in the test listed under Homo sapiens [9] was inactive. Moreover, the ΔTm in test [16] is 26.6 °C. Also, the half-maximal inhibitory concentration (IC50) was 23 µM with U-266 and 18.1 µM in the test on CCRF-CEM.
